# According to ChEMBL document CHEMBL1145725, “Synthesis and antimicrobial activity of novel globomycin analogues” (2003):
# System: Enterobacter cloacae
# Assay: Antibacterial activity against Enterobacter cloacae SANK 72690
# Assay type: functional
# Settings: not given
# Procedure, shortened: (§1)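 MIC by agar dilution on Nutrient Agar, following the NCCLS standard dilution method for aerobically growing bacteria.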
row,MIC,SMILES
1,100 µg/mL,CCCCCC[C@H]1OC(=O)CNC(=O)[C@@H]([C@H](C)OC)NC(=O)[C@H](CO)NC(=O)[C@H]([C@H](C)CC)NC(=O)[C@H](CC(C)C)N(C)C(=O)[C@@H]1C
2,50 µg/mL,CCCCCC[C@H]1OC(=O)CNC(=O)[C@@H]([C@H](C)O)NC(=O)[C@H](CO)NC(=O)[C@H]([C@@H](C)CC)NC(=O)[C@H](CC(C)C)N(C)C(=O)[C@@H]1C
3,> 100 µg/mL,CCCCCC[C@H]1OC(=O)CNC(=O)[C@H](CC)NC(=O)[C@H](CO)NC(=O)[C@H]([C@H](C)CC)NC(=O)[C@H](CC(C)C)N(C)C(=O)[C@@H]1C

# System: Escherichia coli
# Assay: Antibacterial activity against Escherichia coli SANK 70569 (NIHJ JC-2)
# Assay type: functional
# Settings: not given
# Procedure, shortened: as §1
row,MIC,SMILES
1,25 µg/mL,CCCCCC[C@H]1OC(=O)CNC(=O)[C@@H]([C@H](C)OC)NC(=O)[C@H](CO)NC(=O)[C@H]([C@H](C)CC)NC(=O)[C@H](CC(C)C)N(C)C(=O)[C@@H]1C
2,12.5 µg/mL,CCCCCC[C@H]1OC(=O)CNC(=O)[C@@H]([C@H](C)O)NC(=O)[C@H](CO)NC(=O)[C@H]([C@@H](C)CC)NC(=O)[C@H](CC(C)C)N(C)C(=O)[C@@H]1C
3,25 µg/mL,CCCCCC[C@H]1OC(=O)CNC(=O)[C@H](CC)NC(=O)[C@H](CO)NC(=O)[C@H]([C@H](C)CC)NC(=O)[C@H](CC(C)C)N(C)C(=O)[C@@H]1C

# System: Salmonella enteritidis
# Assay: Antibacterial activity against Salmonella enteritidis SANK 72390
# Assay type: functional, Salmonella enterica subsp. enterica serovar Enteritidis
# Settings: Salmonella enterica
# Procedure, shortened: as §1
row,MIC,SMILES
1,50 µg/mL,CCCCCC[C@H]1OC(=O)CNC(=O)[C@@H]([C@H](C)OC)NC(=O)[C@H](CO)NC(=O)[C@H]([C@H](C)CC)NC(=O)[C@H](CC(C)C)N(C)C(=O)[C@@H]1C
2,50 µg/mL,CCCCCC[C@H]1OC(=O)CNC(=O)[C@@H]([C@H](C)O)NC(=O)[C@H](CO)NC(=O)[C@H]([C@@H](C)CC)NC(=O)[C@H](CC(C)C)N(C)C(=O)[C@@H]1C
3,100 µg/mL,CCCCCC[C@H]1OC(=O)CNC(=O)[C@H](CC)NC(=O)[C@H](CO)NC(=O)[C@H]([C@H](C)CC)NC(=O)[C@H](CC(C)C)N(C)C(=O)[C@@H]1C

# System: Escherichia coli
# Assay: Antibacterial activity against Escherichia coli SANK 72290
# Assay type: functional
# Settings: not given
# Procedure, shortened: as §1
row,MIC,SMILES
1,25 µg/mL,CCCCCC[C@H]1OC(=O)CNC(=O)[C@@H]([C@H](C)OC)NC(=O)[C@H](CO)NC(=O)[C@H]([C@H](C)CC)NC(=O)[C@H](CC(C)C)N(C)C(=O)[C@@H]1C
2,12.5 µg/mL,CCCCCC[C@H]1OC(=O)CNC(=O)[C@@H]([C@H](C)O)NC(=O)[C@H](CO)NC(=O)[C@H]([C@@H](C)CC)NC(=O)[C@H](CC(C)C)N(C)C(=O)[C@@H]1C
3,25 µg/mL,CCCCCC[C@H]1OC(=O)CNC(=O)[C@H](CC)NC(=O)[C@H](CO)NC(=O)[C@H]([C@H](C)CC)NC(=O)[C@H](CC(C)C)N(C)C(=O)[C@@H]1C

# System: Morganella morganii
# Assay: Antibacterial activity against Morganella morganii SANK 72990
# Assay type: functional
# Settings: not given
# Procedure, shortened: as §1
row,MIC,SMILES
1,> 100 µg/mL,CCCCCC[C@H]1OC(=O)CNC(=O)[C@@H]([C@H](C)OC)NC(=O)[C@H](CO)NC(=O)[C@H]([C@H](C)CC)NC(=O)[C@H](CC(C)C)N(C)C(=O)[C@@H]1C
2,> 100 µg/mL,CCCCCC[C@H]1OC(=O)CNC(=O)[C@@H]([C@H](C)O)NC(=O)[C@H](CO)NC(=O)[C@H]([C@@H](C)CC)NC(=O)[C@H](CC(C)C)N(C)C(=O)[C@@H]1C
3,> 100 µg/mL,CCCCCC[C@H]1OC(=O)CNC(=O)[C@H](CC)NC(=O)[C@H](CO)NC(=O)[C@H]([C@H](C)CC)NC(=O)[C@H](CC(C)C)N(C)C(=O)[C@@H]1C

# System: Serratia marcescens
# Assay: Antibacterial activity against Serratia marcescens SANK 72790
# Assay type: functional
# Settings: not given
# Procedure, shortened: as §1
row,MIC,SMILES
1,> 100 µg/mL,CCCCCC[C@H]1OC(=O)CNC(=O)[C@@H]([C@H](C)OC)NC(=O)[C@H](CO)NC(=O)[C@H]([C@H](C)CC)NC(=O)[C@H](CC(C)C)N(C)C(=O)[C@@H]1C
2,> 100 µg/mL,CCCCCC[C@H]1OC(=O)CNC(=O)[C@@H]([C@H](C)O)NC(=O)[C@H](CO)NC(=O)[C@H]([C@@H](C)CC)NC(=O)[C@H](CC(C)C)N(C)C(=O)[C@@H]1C
3,> 100 µg/mL,CCCCCC[C@H]1OC(=O)CNC(=O)[C@H](CC)NC(=O)[C@H](CO)NC(=O)[C@H]([C@H](C)CC)NC(=O)[C@H](CC(C)C)N(C)C(=O)[C@@H]1C

# System: Proteus vulgaris
# Assay: Antibacterial activity against Proteus vulgaris SANK 72890
# Assay type: functional
# Settings: not given
# Procedure, shortened: as §1
row,MIC,SMILES
1,> 100 µg/mL,CCCCCC[C@H]1OC(=O)CNC(=O)[C@@H]([C@H](C)OC)NC(=O)[C@H](CO)NC(=O)[C@H]([C@H](C)CC)NC(=O)[C@H](CC(C)C)N(C)C(=O)[C@@H]1C
2,> 100 µg/mL,CCCCCC[C@H]1OC(=O)CNC(=O)[C@@H]([C@H](C)O)NC(=O)[C@H](CO)NC(=O)[C@H]([C@@H](C)CC)NC(=O)[C@H](CC(C)C)N(C)C(=O)[C@@H]1C
3,> 100 µg/mL,CCCCCC[C@H]1OC(=O)CNC(=O)[C@H](CC)NC(=O)[C@H](CO)NC(=O)[C@H]([C@H](C)CC)NC(=O)[C@H](CC(C)C)N(C)C(=O)[C@@H]1C

# System: Klebsiella pneumoniae
# Assay: Antibacterial activity against Klebsiella pneumoniae SANK 72490
# Assay type: functional
# Settings: not given
# Procedure, shortened: as §1
row,MIC,SMILES
1,50 µg/mL,CCCCCC[C@H]1OC(=O)CNC(=O)[C@@H]([C@H](C)OC)NC(=O)[C@H](CO)NC(=O)[C@H]([C@H](C)CC)NC(=O)[C@H](CC(C)C)N(C)C(=O)[C@@H]1C
2,25 µg/mL,CCCCCC[C@H]1OC(=O)CNC(=O)[C@@H]([C@H](C)O)NC(=O)[C@H](CO)NC(=O)[C@H]([C@@H](C)CC)NC(=O)[C@H](CC(C)C)N(C)C(=O)[C@@H]1C
3,50 µg/mL,CCCCCC[C@H]1OC(=O)CNC(=O)[C@H](CC)NC(=O)[C@H](CO)NC(=O)[C@H]([C@H](C)CC)NC(=O)[C@H](CC(C)C)N(C)C(=O)[C@@H]1C

# System: Enterobacter cloacae
# Assay: Antibacterial activity against Enterobacter cloacae 846
# Assay type: functional
# Settings: not given
# Procedure, shortened: as §1
row,MIC,SMILES
1,12.5 µg/mL,CCCCCC[C@H]1OC(=O)CNC(=O)[C@@H]([C@H](C)OC)NC(=O)[C@H](CO)NC(=O)[C@H]([C@H](C)CC)NC(=O)[C@H](CC(C)C)N(C)C(=O)[C@@H]1C
2,6.25 µg/mL,CCCCCC[C@H]1OC(=O)CNC(=O)[C@@H]([C@H](C)O)NC(=O)[C@H](CO)NC(=O)[C@H]([C@@H](C)CC)NC(=O)[C@H](CC(C)C)N(C)C(=O)[C@@H]1C
3,12.5 µg/mL,CCCCCC[C@H]1OC(=O)CNC(=O)[C@H](CC)NC(=O)[C@H](CO)NC(=O)[C@H]([C@H](C)CC)NC(=O)[C@H](CC(C)C)N(C)C(=O)[C@@H]1C

# System: Pseudomonas aeruginosa
# Assay: Antibacterial activity against Pseudomonas aeruginosa SANK 73190
# Assay type: functional
# Settings: not given
# Procedure, shortened: as §1
row,MIC,SMILES
1,> 100 µg/mL,CCCCCC[C@H]1OC(=O)CNC(=O)[C@@H]([C@H](C)OC)NC(=O)[C@H](CO)NC(=O)[C@H]([C@H](C)CC)NC(=O)[C@H](CC(C)C)N(C)C(=O)[C@@H]1C
2,> 100 µg/mL,CCCCCC[C@H]1OC(=O)CNC(=O)[C@@H]([C@H](C)O)NC(=O)[C@H](CO)NC(=O)[C@H]([C@@H](C)CC)NC(=O)[C@H](CC(C)C)N(C)C(=O)[C@@H]1C
3,> 100 µg/mL,CCCCCC[C@H]1OC(=O)CNC(=O)[C@H](CC)NC(=O)[C@H](CO)NC(=O)[C@H]([C@H](C)CC)NC(=O)[C@H](CC(C)C)N(C)C(=O)[C@@H]1C

# System: Pseudomonas aeruginosa
# Assay: Antibacterial activity against Pseudomonas aeruginosa SANK 3719
# Assay type: functional
# Settings: not given
# Procedure, shortened: as §1
row,MIC,SMILES
1,> 100 µg/mL,CCCCCC[C@H]1OC(=O)CNC(=O)[C@@H]([C@H](C)OC)NC(=O)[C@H](CO)NC(=O)[C@H]([C@H](C)CC)NC(=O)[C@H](CC(C)C)N(C)C(=O)[C@@H]1C
2,> 100 µg/mL,CCCCCC[C@H]1OC(=O)CNC(=O)[C@@H]([C@H](C)O)NC(=O)[C@H](CO)NC(=O)[C@H]([C@@H](C)CC)NC(=O)[C@H](CC(C)C)N(C)C(=O)[C@@H]1C
3,> 100 µg/mL,CCCCCC[C@H]1OC(=O)CNC(=O)[C@H](CC)NC(=O)[C@H](CO)NC(=O)[C@H]([C@H](C)CC)NC(=O)[C@H](CC(C)C)N(C)C(=O)[C@@H]1C

# System: Pseudomonas aeruginosa
# Assay: Antibacterial activity against Pseudomonas aeruginosa SANK 73090
# Assay type: functional
# Settings: not given
# Procedure, shortened: as §1
row,MIC,SMILES
1,> 100 µg/mL,CCCCCC[C@H]1OC(=O)CNC(=O)[C@@H]([C@H](C)OC)NC(=O)[C@H](CO)NC(=O)[C@H]([C@H](C)CC)NC(=O)[C@H](CC(C)C)N(C)C(=O)[C@@H]1C
2,> 100 µg/mL,CCCCCC[C@H]1OC(=O)CNC(=O)[C@@H]([C@H](C)O)NC(=O)[C@H](CO)NC(=O)[C@H]([C@@H](C)CC)NC(=O)[C@H](CC(C)C)N(C)C(=O)[C@@H]1C
3,> 100 µg/mL,CCCCCC[C@H]1OC(=O)CNC(=O)[C@H](CC)NC(=O)[C@H](CO)NC(=O)[C@H]([C@H](C)CC)NC(=O)[C@H](CC(C)C)N(C)C(=O)[C@@H]1C
